Test [1] in a line: In vitro inhibition of 40 uM NMDA induced depolarization in rat cortical slices.
In test [2] the test system is Mus musculus. As to the kind of experiment: Minimum effective dose measures the in vivo N-methyl-D-aspartate glutamate receptor antagonist activity of compound and its ability to protect mice from lethality induced by 200 mg/kg ip injection of NMDA. The format is functional. The note with it: route intraperitoneal, read-out: MED. An outline of the steps:
(§1)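 Mice were given the compound ip 30 min before an ip challenge of NMDA at 200 mg/kg, a dose lethal to ≥95% of animals. Survival was scored with five animals tested per dose. MED was taken as the lowest dose protecting >50% of animals, meaning at least three of five survived.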

The target of test [3] is Glutamate NMDA receptor. As to the kind of experiment: Displacement of [3H]CGS-19,755 from glutamate recognition site of N-methyl-D-aspartate glutamate receptor complex. The format is protein-complex assay, Rattus norvegicus. (Displacement assays read how much labelled ligand stays bound in the presence of the test substance.)
Test [4] concerns Mus musculus. As to the kind of experiment: Minimum effective dose measures the in vivo NMDA antagonist activity of compound and its ability to protect mice from lethality induced by 200 mg/kg ip injection of NMDA. The format is functional. The note with it: route intraperitoneal; for minimal effective dose: Mus musculus, ip, read-out: MED; for MED: NMDA challenge 200 mg/kg, 200 mg/kg. An outline of the steps:
as §1

Test [5] deals with Glutamate NMDA receptor. As to the kind of experiment: In vitro compound's ability to displace [3H]-CGS-19,755 binding as a measure of its affinity for the glutamate recognition site on the NMDA receptor complex. The format is protein-complex assay.

Some results are limits rather than exact numbers.

As usually defined, the IC50 is the concentration that gives 50% inhibition. On to `O=C(O)C1Cc2cc(Cc3nnn[nH]3)ccc2CN1` (stereo not drawn), for which inhibition in test [1] was half-maximal at 36.6 µM (IC50). Moreover, the minimal effective dose in the test on Mus musculus [2] was more than 160 mg/kg.
Take `O=C(O)[C@@H]1C[C@H](CP(=O)(O)O)CCN1` [SELFOTEL]: inhibition in test [1] was half-maximal at 1.6 µM (IC50).
As for `O=C(O)C1NCCC2CC(Cc3nnn[nH]3)CCC21` (stereo not drawn), half-maximal inhibition in test [1] (IC50) was put at 7.8 µM. In the test on Mus musculus [2], the minimal effective dose is 160 mg/kg.
Turning to `O=C(O)[C@@H]1C[C@H]2CC(CP(=O)(O)O)CC[C@H]2N1` (stereo partly drawn), the 50% inhibitory concentration (IC50) is more than 100 µM in test [1] and more than 10 µM at Glutamate NMDA receptor [3]. In addition, the minimal effective dose in the test with Mus musculus [2] is more than 160 mg/kg.
For `O=C(O)[C@@H]1C[C@H]2CC(Cc3nnn[nH]3)CC[C@H]2N1` (stereo partly drawn) the same measures were more than 100 µM, more than 10 µM and more than 160 mg/kg.
As for `O=C(O)C1Cc2cc(CP(=O)(O)O)ccc2CN1` (stereo not drawn), the IC50 in test [1] is 34.4 µM; on Glutamate NMDA receptor [3], 13.8 µM. The minimal effective dose in the test with Mus musculus [2] was more than 160 mg/kg.
In test [1], `O=C(O)[C@H]1C[C@@H](Cc2nnn[nH]2)CCN1` came in with an IC50 of 4.2 µM. Further, the minimal effective dose in the test with Mus musculus [4] came out at 5 mg/kg.
For the molecule `O=C(O)C1CC2CC(Cc3nnn[nH]3)CCC2CN1` (stereo not drawn), the IC50 is more than 100 µM in test [1] and more than 10 µM at Glutamate NMDA receptor [3]. Moreover, in the test with Mus musculus [2], the minimal effective dose was more than 160 mg/kg.
Consider `O=C(O)C1CC2CC(CP(=O)(O)O)CCC2CN1` (stereo not drawn), for which the 50% inhibitory concentration (IC50) is more than 100 µM in test [1] and more than 10 µM at Glutamate NMDA receptor [3]. Moreover, the minimal effective dose in the test on Mus musculus [2] was more than 160 mg/kg.
As for `CN1CCC2(CCCC(CP(=O)(O)O)C2)CC1C(=O)O` (stereo not drawn), the minimal effective dose in the test with Mus musculus [4] is more than 160 mg/kg. On Glutamate NMDA receptor [5], this molecule displayed a 50% inhibitory concentration (IC50) of more than 10 µM.
In test [1], `O=C(O)C1CC2C[C@@H](Cc3nnn[nH]3)CCC2CN1` (stereo in doubt; 32b) had a 50% inhibitory concentration (IC50) of 4.8 µM. Moreover, the MED in the test on Mus musculus [4] stood at 40 mg/kg.
Turning to `O=C(O)C1CC2C[C@@H](Cc3nnn[nH]3)CCC2CN1` (stereo in doubt; 32a), in test [1], the half-maximal inhibitory concentration (IC50) amounted to 1.39 µM. Moreover, the MED with Mus musculus [4] was 2.5 mg/kg.
